ChEMBL document CHEMBL1154716, “Synthesis of some new S-triazine based chalcones and their derivatives as potent antimicrobial agents” (2010)
Values after ≈ are worked out from the molar mass of the structure shown. Active and inactive are the calls of the source. The rule behind the calls is not given here.

Assays:
Pseudomonas aeruginosa [1] = assay: Antimicrobial activity against Pseudomonas aeruginosa at 10 ug/disk after 24 hrs by disk diffusion assay; type: functional
Method in brief: (§1)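 Disc diffusion on 4 mm filter discs. Bacteria are grown overnight in LB at 28 C, then adjusted in saline to 1.0 × 10^5 cfu/ml. The suspension is mixed into top agar over peptone agar plates. Plates are incubated 24 h at 28 C, and growth-inhibition zone diameter is measured. Streptomycin and ampicillin controls are applied from a 1 mg/ml stock. Tests are done in duplicate.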

Salmonella typhimurium [2] = assay: Antimicrobial activity against Salmonella Typhimurium at 1 umol/spot after 18 hrs by TLC-bioautographic method; type: functional, Salmonella enterica subsp. enterica serovar Typhimurium
Method in brief: (§2)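 TLC bioautography. Samples are spotted on silica gel TLC plates, then sprayed with bacteria (1.0 × 10^5 cfu/ml) in tryptic soy broth. Plates are incubated 18 h at 37 C and sprayed with 3% aqueous p-iodonitrotetrazolium violet. After a further 3 h, growth is stopped with 70% EtOH. White zones on a pink background are scored as inhibition-zone diameter with standard errors.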

Listeria monocytogenes [3] = assay: Antimicrobial activity against Listeria monocytogenes at 10 ug/disk after 24 hrs by disk diffusion assay; type: functional; method in brief: as §1
Staphylococcus aureus [4] = assay: Antimicrobial activity against Staphylococcus aureus at 1 umol/disk after 24 hrs by disk diffusion assay; type: functional; parameters: unit not given here; method in brief: as §1
Salmonella typhimurium [5] = assay: Antimicrobial activity against Salmonella Typhimurium at 1 umol/disk after 24 hrs by disk diffusion assay; type: functional, organism-based; conditions: Salmonella enterica subsp. enterica serovar Typhimurium; method in brief: as §1
Salmonella typhimurium [6] = assay: Antimicrobial activity against Salmonella Typhimurium after 24 hrs by microdilution technique; type: functional, Salmonella enterica subsp. enterica serovar Typhimurium; conditions: Salmonella enterica
Method in brief: (§3)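 Broth microdilution in LB medium. Inoculum is 1.0 × 10^4 cfu per well, from a saline-adjusted suspension of 1.0 × 10^5 cfu/ml. Compounds are dissolved in DMSO. Incubated 24 h at 28 C. MIC is the lowest concentration with no visible growth under a binocular microscope. MBC is read by subculture into fresh broth for 72 h, with no growth taken as 99.5% kill. OD is read at 655 nm.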

Micrococcus flavus [7] = assay: Antimicrobial activity against Micrococcus flavus at 1 umol/disk after 24 hrs by disk diffusion assay; type: functional; method in brief: as §1
Listeria monocytogenes [8] = assay: Antimicrobial activity against Listeria monocytogenes at 1 umol/disk after 24 hrs by disk diffusion assay; type: functional; method in brief: as §1
Staphylococcus aureus [9] = assay: Antimicrobial activity against Staphylococcus aureus at 10 ug/disk after 24 hrs by disk diffusion assay; type: functional; method in brief: as §1
Escherichia coli [10] = assay: Antimicrobial activity against Escherichia coli at 1 umol/disk after 24 hrs by disk diffusion assay; type: functional; method in brief: as §1
Bacillus cereus [11] = assay: Antimicrobial activity against Bacillus cereus at 1 umol/spot after 18 hrs by TLC-bioautographic method; type: functional; method in brief: as §2
Escherichia coli [12] = assay: Antimicrobial activity against Escherichia coli at 10 ug/disk after 24 hrs by disk diffusion assay; type: functional; method in brief: as §1
Enterobacter cloacae [13] = assay: Antimicrobial activity against Enterobacter cloacae after 24 hrs by microdilution technique; type: functional; method in brief: as §3
Micrococcus flavus [14] = assay: Antimicrobial activity against Micrococcus flavus at 1 umol/spot after 18 hrs by TLC-bioautographic method; type: functional; method in brief: as §2
Enterobacter cloacae [15] = assay: Antimicrobial activity against Enterobacter cloacae at 1 umol/spot after 18 hrs by TLC-bioautographic method; type: functional; method in brief: as §2
Bacillus cereus [16] = assay: Antimicrobial activity against Bacillus cereus at 10 ug/disk after 24 hrs by disk diffusion assay; type: functional; method in brief: as §1
Pseudomonas aeruginosa [17] = assay: Antimicrobial activity against Pseudomonas aeruginosa at 1 umol/disk after 24 hrs by disk diffusion assay; type: functional; method in brief: as §1
Enterobacter cloacae [18] = assay: Antimicrobial activity against Enterobacter cloacae at 1 umol/disk after 24 hrs by disk diffusion assay; type: functional; method in brief: as §1
Listeria monocytogenes [19] = assay: Antimicrobial activity against Listeria monocytogenes at 1 umol/spot after 18 hrs by TLC-bioautographic method; type: functional; method in brief: as §2
Pseudomonas aeruginosa [20] = assay: Antimicrobial activity against Pseudomonas aeruginosa at 1 umol/spot after 18 hrs by TLC-bioautographic method; type: functional; method in brief: as §2
Staphylococcus aureus [21] = assay: Antimicrobial activity against Staphylococcus aureus at 1 umol/spot after 18 hrs by TLC-bioautographic method; type: functional; method in brief: as §2
Pseudomonas aeruginosa [22] = assay: Antimicrobial activity against Pseudomonas aeruginosa after 24 hrs by microdilution technique; type: functional; method in brief: as §3
Listeria monocytogenes [23] = assay: Antimicrobial activity against Listeria monocytogenes after 24 hrs by microdilution technique; type: functional; method in brief: as §3
Escherichia coli [24] = assay: Antimicrobial activity against Escherichia coli after 24 hrs by microdilution technique; type: functional; method in brief: as §3
Bacillus cereus [25] = assay: Antimicrobial activity against Bacillus cereus at 1 umol/disk after 24 hrs by disk diffusion assay; type: functional; method in brief: as §1
Bacillus cereus [26] = assay: Antimicrobial activity against Bacillus cereus after 24 hrs by microdilution technique; type: functional; method in brief: as §3
Salmonella typhimurium [27] = assay: Antimicrobial activity against Salmonella Typhimurium at 10 ug/disk after 24 hrs by disk diffusion assay; type: functional, organism-based; conditions: Salmonella enterica subsp. enterica serovar Typhimurium; method in brief: as §1
Micrococcus flavus [28] = assay: Antimicrobial activity against Micrococcus flavus at 10 ug/disk after 24 hrs by disk diffusion assay; type: functional; conditions: read-out: IZ; method in brief: as §1
Micrococcus flavus [29] = assay: Antimicrobial activity against Micrococcus flavus after 24 hrs by microdilution technique; type: functional; method in brief: as §3
Enterobacter cloacae [30] = assay: Antimicrobial activity against Enterobacter cloacae at 10 ug/disk after 24 hrs by disk diffusion assay; type: functional; method in brief: as §1
Escherichia coli [31] = assay: Antimicrobial activity against Escherichia coli at 1 umol/spot after 18 hrs by TLC-bioautographic method; type: functional; method in brief: as §2
Staphylococcus aureus [32] = assay: Antimicrobial activity against Staphylococcus aureus after 24 hrs by microdilution technique; type: functional; method in brief: as §3

Question: With `Nc1nc(-c2ccc(Cl)cc2)cc(-c2ccc(Nc3nc(Nc4ccccc4)nc(Nc4ccccc4)n3)cc2)n1` as the compound, how does the “inhibition zone (IZ)” value (Pseudomonas aeruginosa [1]) read?
Answer: Its value is “inactive”.

Question: What about the “inhibition zone (IZ)” value (Salmonella typhimurium [2]) of the same compound?
Answer: Its value is 0.07 millimeter.

Question: What about the “inhibition zone (IZ)” value (Listeria monocytogenes [3]) of the same compound?
Answer: Its value is “inactive”.

Question: What about the “inhibition zone (IZ)” value (Staphylococcus aureus [4]) of the same compound?
Answer: The value was 0.04.

Question: What about the “inhibition zone (IZ)” value (Salmonella typhimurium [5]) of the same compound?
Answer: Its value is “inactive”.

Question: And the MBC (Salmonella typhimurium [6])?
Answer: The MBC was 358 µM (≈ 200 µg/mL).

Question: And the MIC (Salmonella typhimurium [6])?
Answer: Its MIC is 179 µM (≈ 99.9 µg/mL).

Question: What about the “inhibition zone (IZ)” value (Micrococcus flavus [7]) of the same compound?
Answer: The value was 0.05 millimeter.

Question: What about the “inhibition zone (IZ)” value (Listeria monocytogenes [8]) of the same compound?
Answer: The value was “inactive”.

Question: And the zone of inhibition at 10 µg/disc (Staphylococcus aureus [9]; read-out: IZ)?
Answer: Its zone of inhibition at 10 µg/disc is 7 mm.

Question: And the “inhibition zone (IZ)” value (Escherichia coli [10])?
Answer: The value was “inactive”.

Question: What about the “inhibition zone (IZ)” value (Bacillus cereus [11]) of the same compound?
Answer: Its value is 0.09 millimeter.

Question: What about the “inhibition zone (IZ)” value (Escherichia coli [12]) of the same compound?
Answer: The value was “inactive”.

Question: And the MBC (Enterobacter cloacae [13])?
Answer: The MBC was 179 µM (≈ 99.9 µg/mL).

Question: What about the MIC (Enterobacter cloacae [13]) of the same compound?
Answer: Its MIC is 89.5 µM (≈ 49.9 µg/mL).

Question: And the “inhibition zone (IZ)” value (Micrococcus flavus [14])?
Answer: The value was 0.07 millimeter.

Question: What about the “inhibition zone (IZ)” value (Enterobacter cloacae [15]) of the same compound?
Answer: Its value is “inactive”.

Question: And the “inhibition zone (IZ)” value (Bacillus cereus [16])?
Answer: Its value is “inactive”.

Question: And the “inhibition zone (IZ)” value (Pseudomonas aeruginosa [17])?
Answer: The value was “inactive”.

Question: And the “inhibition zone (IZ)” value (Enterobacter cloacae [18])?
Answer: Its value is “inactive”.

Question: And the “inhibition zone (IZ)” value (Listeria monocytogenes [19])?
Answer: The value was 0.08 millimeter.

Question: And the “inhibition zone (IZ)” value (Pseudomonas aeruginosa [20])?
Answer: Its value is “inactive”.

Question: What about the “inhibition zone (IZ)” value (Staphylococcus aureus [21]) of the same compound?
Answer: Its value is 0.04 millimeter.

Question: And the MBC (Pseudomonas aeruginosa [22])?
Answer: The MBC was 358 µM (≈ 200 µg/mL).

Question: And the MIC (Pseudomonas aeruginosa [22])?
Answer: Its MIC is 179 µM (≈ 99.9 µg/mL).

Question: What about the MBC (Listeria monocytogenes [23]) of the same compound?
Answer: The MBC was 716 µM (≈ 400 µg/mL).

Question: What about the MIC (Listeria monocytogenes [23]) of the same compound?
Answer: Its MIC is 358 µM (≈ 200 µg/mL).

Question: And the MBC (Escherichia coli [24])?
Answer: The MBC was 179 µM (≈ 99.9 µg/mL).

Question: What about the MIC (Escherichia coli [24]) of the same compound?
Answer: The MIC was 89.5 µM (≈ 49.9 µg/mL).

Question: And the “inhibition zone (IZ)” value (Bacillus cereus [25])?
Answer: The value was “inactive”.

Question: And the MBC (Bacillus cereus [26])?
Answer: Its MBC is 179 µM (≈ 99.9 µg/mL).

Question: And the MIC (Bacillus cereus [26])?
Answer: The MIC was 89.5 µM (≈ 49.9 µg/mL).

Question: And the “inhibition zone (IZ)” value (Salmonella typhimurium [27])?
Answer: The value was “inactive”.

Question: What about the zone of inhibition at 10 µg/disc (Micrococcus flavus [28]) of the same compound?
Answer: The zone of inhibition at 10 µg/disc was 9 mm.

Question: And the MBC (Micrococcus flavus [29])?
Answer: Its MBC is 358 µM (≈ 200 µg/mL).

Question: What about the MIC (Micrococcus flavus [29]) of the same compound?
Answer: The MIC was 179 µM (≈ 99.9 µg/mL).

Question: What about the “inhibition zone (IZ)” value (Enterobacter cloacae [30]) of the same compound?
Answer: The value was “inactive”.

Question: And the “inhibition zone (IZ)” value (Escherichia coli [31])?
Answer: Its value is 0.08 millimeter.

Question: And the MBC (Staphylococcus aureus [32])?
Answer: Its MBC is 358 µM (≈ 200 µg/mL).

Question: What about the MIC (Staphylococcus aureus [32]) of the same compound?
Answer: The MIC was 179 µM (≈ 99.9 µg/mL).

Question: Which results are given for `N#Cc1c(-c2ccc(Cl)cc2)cc(-c2ccc(Nc3nc(Nc4ccccc4)nc(Nc4ccccc4)n3)cc2)nc1N`?
Answer: inhibition zone (IZ) (Pseudomonas aeruginosa [1]): inactive; inhibition zone (IZ) (Salmonella typhimurium [2]): 0.08 millimeter; inhibition zone (IZ) (Listeria monocytogenes [3]): inactive; inhibition zone (IZ) (Staphylococcus aureus [4]): inactive; inhibition zone (IZ) (Salmonella typhimurium [5]): inactive; MBC (Salmonella typhimurium [6]): 344 µM (≈ 200 µg/mL); MIC (Salmonella typhimurium [6]): 172 µM (≈ 100 µg/mL); inhibition zone (IZ) (Micrococcus flavus [7]): 0.04 millimeter; inhibition zone (IZ) (Listeria monocytogenes [8]): inactive; inhibition zone (IZ) (Staphylococcus aureus [9]): inactive; inhibition zone (IZ) (Escherichia coli [10]): 0.04 millimeter; inhibition zone (IZ) (Bacillus cereus [11]): inactive; zone of inhibition at 10 µg/disc (Escherichia coli [12]; read-out: IZ): 7 mm; MBC (Enterobacter cloacae [13]): 344 µM (≈ 200 µg/mL); MIC (Enterobacter cloacae [13]): 172 µM (≈ 100 µg/mL); inhibition zone (IZ) (Micrococcus flavus [14]): 0.07 millimeter; inhibition zone (IZ) (Enterobacter cloacae [15]): 0.08 millimeter; inhibition zone (IZ) (Bacillus cereus [16]): inactive; inhibition zone (IZ) (Pseudomonas aeruginosa [17]): inactive; inhibition zone (IZ) (Enterobacter cloacae [18]): inactive; inhibition zone (IZ) (Listeria monocytogenes [19]): 0.08 millimeter; inhibition zone (IZ) (Pseudomonas aeruginosa [20]): 0.09 millimeter; inhibition zone (IZ) (Staphylococcus aureus [21]): inactive; MBC (Pseudomonas aeruginosa [22]): 688 µM (≈ 400 µg/mL); MIC (Pseudomonas aeruginosa [22]): 688 µM (≈ 400 µg/mL); MBC (Listeria monocytogenes [23]): 688 µM (≈ 400 µg/mL); MIC (Listeria monocytogenes [23]): 688 µM (≈ 400 µg/mL); MBC (Escherichia coli [24]): 344 µM (≈ 200 µg/mL); MIC (Escherichia coli [24]): 172 µM (≈ 100 µg/mL); inhibition zone (IZ) (Bacillus cereus [25]): inactive; MBC (Bacillus cereus [26]): 344 µM (≈ 200 µg/mL); MIC (Bacillus cereus [26]): 172 µM (≈ 100 µg/mL); inhibition zone (IZ) (Salmonella typhimurium [27]): inactive; zone of inhibition at 10 µg/disc (Micrococcus flavus [28]): 7 mm; MBC (Micrococcus flavus [29]): 344 µM (≈ 200 µg/mL); MIC (Micrococcus flavus [29]): 172 µM (≈ 100 µg/mL); inhibition zone (IZ) (Enterobacter cloacae [30]): inactive; inhibition zone (IZ) (Escherichia coli [31]): 0.09 millimeter; MBC (Staphylococcus aureus [32]): 344 µM (≈ 200 µg/mL); MIC (Staphylococcus aureus [32]): 172 µM (≈ 100 µg/mL)
